In one assay the target is T1, OR5K1 (Homo sapiens, UniProt Q8NHB7).
T1 sequence (Q8NHB7 1-308): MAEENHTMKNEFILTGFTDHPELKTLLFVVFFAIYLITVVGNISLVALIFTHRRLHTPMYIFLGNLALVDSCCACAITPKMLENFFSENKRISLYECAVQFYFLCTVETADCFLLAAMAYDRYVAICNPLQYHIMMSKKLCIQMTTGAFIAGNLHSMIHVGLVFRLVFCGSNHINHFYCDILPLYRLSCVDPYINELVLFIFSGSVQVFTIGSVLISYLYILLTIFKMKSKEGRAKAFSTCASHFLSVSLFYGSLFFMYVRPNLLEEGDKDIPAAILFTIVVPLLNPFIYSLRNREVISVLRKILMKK
The assay is described as follows: cAMPr fluorescence imaging in transfected HEK293T cells. In kind it is cell-based. The procedure, abridged: (§1)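 HEK293T cells stably expressing the cpGFP-based cAMP sensor cAMPr, on collagen-coated glass dishes, transfected with Rho-tagged receptor (N-terminal 20 residues of bovine rhodopsin) plus RTP1S. Each odorant concentration was tested in a separate experiment, with or without fibronectin, and curves were fitted for EC50 and Hill coefficient.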

Another assay addresses T2, OR8D1 (Homo sapiens, UniProt Q8WZ84).
T2 sequence (Q8WZ84 1-308): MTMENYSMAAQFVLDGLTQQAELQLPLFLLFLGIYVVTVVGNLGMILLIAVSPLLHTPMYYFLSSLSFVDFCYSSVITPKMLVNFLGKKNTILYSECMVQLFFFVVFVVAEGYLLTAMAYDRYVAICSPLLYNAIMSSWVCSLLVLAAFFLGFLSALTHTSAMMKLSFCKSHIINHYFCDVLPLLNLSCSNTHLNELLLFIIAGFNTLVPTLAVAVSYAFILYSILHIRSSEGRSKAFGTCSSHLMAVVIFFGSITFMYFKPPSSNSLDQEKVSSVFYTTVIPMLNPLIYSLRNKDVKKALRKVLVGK
The assay is described as follows: cAMPr fluorescence imaging in transfected HEK293T cells. In kind it is cell-based.

Another assay addresses T3, Olfr73 (mOR-EG) (Mus musculus, UniProt Q920P2).
T3 sequence (Q920P2 1-313): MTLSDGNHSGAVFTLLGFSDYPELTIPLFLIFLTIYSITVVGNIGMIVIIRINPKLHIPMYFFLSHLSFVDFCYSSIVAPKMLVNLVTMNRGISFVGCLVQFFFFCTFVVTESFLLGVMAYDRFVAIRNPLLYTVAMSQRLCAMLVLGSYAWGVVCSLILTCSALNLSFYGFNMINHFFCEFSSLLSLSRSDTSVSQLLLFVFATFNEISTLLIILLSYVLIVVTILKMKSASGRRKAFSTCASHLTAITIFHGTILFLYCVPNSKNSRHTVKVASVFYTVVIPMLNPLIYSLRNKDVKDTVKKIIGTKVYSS
The assay is described as above. The assay is classed as cell-based.

The next assay addresses T4, OR51E1 (Homo sapiens, UniProt Q8TCB6).
T4 sequence (Q8TCB6 1-318): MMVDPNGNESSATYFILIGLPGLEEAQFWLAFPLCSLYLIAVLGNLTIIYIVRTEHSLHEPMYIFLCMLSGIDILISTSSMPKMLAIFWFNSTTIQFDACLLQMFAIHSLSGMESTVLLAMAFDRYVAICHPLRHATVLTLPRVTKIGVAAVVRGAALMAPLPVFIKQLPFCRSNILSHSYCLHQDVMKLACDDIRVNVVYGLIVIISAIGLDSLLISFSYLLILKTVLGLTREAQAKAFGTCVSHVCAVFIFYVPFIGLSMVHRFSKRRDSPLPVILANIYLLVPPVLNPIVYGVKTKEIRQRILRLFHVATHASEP
The experiment in a line: cAMPr fluorescence imaging in transfected HEK293T cells. In kind it is cell-based. A digest of the protocol:
as §1

In a further assay the target is T5, OR5P3 (Homo sapiens, UniProt Q8WZ94).
T5 sequence (Q8WZ94 1-311): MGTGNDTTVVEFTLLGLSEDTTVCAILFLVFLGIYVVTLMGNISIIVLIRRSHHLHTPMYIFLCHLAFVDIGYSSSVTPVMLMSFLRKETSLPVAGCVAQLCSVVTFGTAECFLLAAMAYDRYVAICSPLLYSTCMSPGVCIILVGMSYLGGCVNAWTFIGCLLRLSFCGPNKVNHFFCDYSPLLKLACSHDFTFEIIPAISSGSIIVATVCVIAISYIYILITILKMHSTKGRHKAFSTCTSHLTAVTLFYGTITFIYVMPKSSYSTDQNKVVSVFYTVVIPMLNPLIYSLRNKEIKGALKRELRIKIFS
Described as above. In kind it is cell-based. The procedure, abridged: as §1

The next assay has as its target T6, OR5AN1 (Homo sapiens, UniProt Q8NGI8).
T6 sequence (Q8NGI8 1-311): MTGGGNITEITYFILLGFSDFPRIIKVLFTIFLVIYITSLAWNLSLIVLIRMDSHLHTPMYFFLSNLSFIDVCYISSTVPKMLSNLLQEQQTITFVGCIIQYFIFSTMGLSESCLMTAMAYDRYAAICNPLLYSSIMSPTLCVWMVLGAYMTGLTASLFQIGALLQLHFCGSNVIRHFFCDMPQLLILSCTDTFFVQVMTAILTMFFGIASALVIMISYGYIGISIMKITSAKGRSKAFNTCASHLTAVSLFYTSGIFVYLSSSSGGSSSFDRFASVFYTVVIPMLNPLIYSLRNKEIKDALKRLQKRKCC
The experiment in a line: cAMPr fluorescence imaging in transfected HEK293T cells. In kind it is cell-based.

The next assay has as its target T7, OR2W1 (Homo sapiens, UniProt Q9Y3N9).
T7 sequence (Q9Y3N9 1-320): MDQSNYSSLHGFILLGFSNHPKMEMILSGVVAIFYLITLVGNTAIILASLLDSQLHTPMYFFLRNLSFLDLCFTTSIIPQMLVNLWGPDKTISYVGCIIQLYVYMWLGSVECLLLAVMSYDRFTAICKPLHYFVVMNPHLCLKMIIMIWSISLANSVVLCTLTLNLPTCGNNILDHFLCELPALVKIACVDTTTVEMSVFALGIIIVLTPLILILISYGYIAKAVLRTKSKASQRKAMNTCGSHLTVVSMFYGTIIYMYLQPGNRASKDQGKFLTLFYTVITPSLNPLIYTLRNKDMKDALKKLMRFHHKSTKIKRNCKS
Described as above. In kind it is cell-based.

A further assay concerns the target OR1D2; OR1D1 (Table 2) (Homo sapiens, UniProt P34982). The assay is described as follows: cell-based.
The next assay deals with T8, OR2J2 (Homo sapiens, UniProt O76002).
T8 sequence (O76002 1-312): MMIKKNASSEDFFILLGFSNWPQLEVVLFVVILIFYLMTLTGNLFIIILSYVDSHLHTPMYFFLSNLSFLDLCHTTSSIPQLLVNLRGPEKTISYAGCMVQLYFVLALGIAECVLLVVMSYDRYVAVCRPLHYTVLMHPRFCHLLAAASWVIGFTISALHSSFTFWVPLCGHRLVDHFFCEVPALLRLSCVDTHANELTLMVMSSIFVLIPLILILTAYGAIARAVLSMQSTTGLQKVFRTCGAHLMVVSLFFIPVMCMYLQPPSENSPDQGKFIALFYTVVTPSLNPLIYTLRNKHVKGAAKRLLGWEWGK
The experiment in a line: cAMPr fluorescence imaging in transfected HEK293T cells. The assay is classed as cell-based. A digest of the protocol: as §1

Sequence of OR1D2; OR1D1 (Table 2) (P34982 whole entry): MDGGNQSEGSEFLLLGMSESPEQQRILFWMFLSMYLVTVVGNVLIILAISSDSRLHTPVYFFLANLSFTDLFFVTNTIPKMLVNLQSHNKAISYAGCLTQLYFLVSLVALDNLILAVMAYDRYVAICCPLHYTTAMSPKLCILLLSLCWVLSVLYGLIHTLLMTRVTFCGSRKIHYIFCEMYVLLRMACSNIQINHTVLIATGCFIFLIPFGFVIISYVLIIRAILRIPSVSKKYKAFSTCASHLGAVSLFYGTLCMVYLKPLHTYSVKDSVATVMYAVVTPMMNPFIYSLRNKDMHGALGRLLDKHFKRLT

`Cc1nccnc1C` [2,3-dimethyl pyrazine]: it took 12000 µM to reach a half-maximal effect on OR5K1 (EC50).
As to `CC1=C(O)C(=O)CC1` [cyclotene], at OR8D1, the response was half-maximal at 1100 µM (EC50).
`C=CCc1ccc(O)c(OC)c1` [eugenol] displayed an EC50 on Olfr73 (mOR-EG) of 154 µM.
Regarding `CC(C)CC(=O)O` [isovaleric acid], at OR51E1, the EC50 came out at 840 µM.
For `COC(=O)c1ccccc1N` [methyl anthranilate], a half-maximal response at OR5P3 (EC50) required 2200 µM.
Turning to `CC1CCCCCCCCCCCCC(=O)C1` (centres unmarked) [muscone], on OR5AN1, the EC50 turned out to be 290 µM.
At OR2W1, `CCCCCOC(C)=O` [pentyl acetate] showed an EC50 of 44 µM.
The compound `CC1=C(O)C(=O)OC1C` (centres unmarked) [sotolon] came in with an EC50 on OR8D1 of 7.7 µM.
`OCCc1ccccc1` [β-phenylethyl alcohol]: the EC50 on OR2W1 amounted to 1500 µM.
As to `CCCCCCCC1CCC(=O)O1` (centres unmarked) [γ-undecalactone], the values for the concentration for a half-maximal effect (EC50) on OR1D2; OR1D1 (Table 2) and on OR2J2 were 150 µM and 250 µM, respectively.

The values are drawn from PMC12077508 (Science Advances, 2025).
